We go through ten compounds from ChEMBL document CHEMBL2390938, “Synthesis and anti-inflammatory evaluations of β-lapachone derivatives” (Bioorg Med Chem, 2013).

Activity calls are given as the source filed them. The calls are words filed in the database; no cut-off is given here.

Data set [1] deals with T1, MAP kinase p38 (Mus musculus) (UniProt P47811+O08911+Q9WUI1+Q9Z1B7). Briefly: Inhibition of p38 MAPK phosphorylation in LPS-induced mouse RAW264.7 cells incubated for 2 hrs prior to LPS challenge measured after 24 hrs by Western blot analysis. The data set is classed as cell-based. The gist of the method:
(§1)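 Cells at 5 × 10^5/well, pretreated 2 h, then LPS 0.1 µg/mL for 24 h. 15 µg lysate protein run on 8% SDS-PAGE. p38 and p-p38 detected by Western blot with densitometry. Relative density = p-p38/β-actin. Means + S.D. of 3 experiments in triplicate.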
(In general: In western blotting, separated proteins are transferred to a membrane and probed.)

The subject of data set [2] is RAW264.7. Briefly: Antiinflammatory activity in mouse RAW264.7 cells assessed as inhibition of LPS-induced MMP-9 expression incubated for 2 hrs prior to LPS challenge measured after 24 hrs by gelatin zymographic analysis. The data set is classed as functional, cell-based. The gist of the method:
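Cells plated 16–18 h, then treated with LPS 0.1 µg/ml plus compound (0.5, 1.0, 2.0 µM). Medium collected at 24 h and concentrated. Run on 7.5% acrylamide gel containing 2 mg/ml gelatin. Gel renatured in Triton X-100, then buffer overnight at 37 °C, developed 16–18 h in Tris pH 7.5/NaCl/CaCl2. Coomassie stain. MMP-9 band scanned, expressed as % of control.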

Data set [3] has as its system RAW264.7. Briefly: Antiinflammatory activity in mouse RAW264.7 cells assessed as inhibition of LPS-induced nitric oxide production after 24 hrs by Griess assay. In kind it is functional, cell-based. To be noted: RAW264.7, 24 h. The method in brief:
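Nitrite in medium read by Griess reagent (1% sulfanilamide, 0.1% naphthylethylenediamine in 5% phosphoric acid) mixed 1:1 with medium for 5 min. Absorbance at 550 nm, quantified against a sodium nitrite standard in culture medium.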
(The Griess reaction detects nitrite, a stable product of nitric oxide.)

Data set [4] deals with RAW264.7. Briefly: Antiinflammatory activity in mouse RAW264.7 cells assessed as downregulation of LPS-induced iNOS mRNA expression incubated for 2 hrs prior to LPS challenge measured after 9 hrs by RT-PCR analysis. In kind it is functional, cell-based. The gist of the method: (§2)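 Cells at 5 × 10^5/well, pretreated 2 h, then LPS 0.1 µg/mL for 9 h. Total RNA isolated with Trizol. 1 µg RNA reverse-transcribed with oligo dT primers. Amplicons run on 3% agarose gel, band intensity normalized to GAPDH. Means + S.D. of 3 experiments in triplicate.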

Data set [5] concerns RAW264.7. Briefly: Antiinflammatory activity in mouse RAW264.7 cells assessed as downregulation of LPS-induced TNFalpha expression incubated for 2 hrs prior to LPS challenge measured after 24 hrs by ELISA. In kind it is functional, cell-based. The method in brief: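 Cells seeded 5 × 10^5/well, pretreated 2 h with compound (0.5, 1.0, 2.0 or 5.0 µM), then LPS 0.1 µg/mL for 24 h. TNF-α measured in culture medium by ELISA kit. Means + S.D. of 3 separate experiments in triplicate.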
(In general: An ELISA detects its analyte on a solid surface through an enzyme-linked reagent.)

For data set [6], the system named is RAW264.7. Briefly: Antiinflammatory activity in mouse RAW264.7 cells assessed as inhibition of LPS-induced iNOS expression incubated for 2 hrs prior to LPS challenge measured after 24 hrs by Western blot analysis. In kind it is functional, cell-based. The method in brief: (§3)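 Cells at 5 × 10^5/well, pretreated 2 h, then LPS 0.1 µg/mL for 24 h. Lysed in RIPA and protein assayed by Bradford. 20–50 µg separated on 8–15% SDS-PAGE and blotted to PVDF. Probed for murine iNOS or COX-2, HRP secondary, ECL detection, densitometry. Means + S.D. of 3 experiments in triplicate.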

Data set [7] deals with Transcription factor p65 (Mus musculus) (UniProt Q04207). Briefly: Inhibition of NFkappaB p65 nuclear translocation in LPS-stimulated mouse RAW264.7 cells after 24 hrs by DAPI staining-based laser confocal immunofluorescent microscopic analysis. In kind it is cell-based. The gist of the method: (§4)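 Cells grown on glass coverslips 24 h, then given LPS 0.1 µg/mL and/or compound 0.5 µM. Fixed in 4% paraformaldehyde, permeabilized with 0.2% Triton X-100. Anti-p65 antibody applied 24 h, then Alexa 568 secondary 1 h. Nuclei stained with DAPI. Imaged by confocal microscopy.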
Transcription factor p65 (Mus musculus), sequence (Q04207 whole entry): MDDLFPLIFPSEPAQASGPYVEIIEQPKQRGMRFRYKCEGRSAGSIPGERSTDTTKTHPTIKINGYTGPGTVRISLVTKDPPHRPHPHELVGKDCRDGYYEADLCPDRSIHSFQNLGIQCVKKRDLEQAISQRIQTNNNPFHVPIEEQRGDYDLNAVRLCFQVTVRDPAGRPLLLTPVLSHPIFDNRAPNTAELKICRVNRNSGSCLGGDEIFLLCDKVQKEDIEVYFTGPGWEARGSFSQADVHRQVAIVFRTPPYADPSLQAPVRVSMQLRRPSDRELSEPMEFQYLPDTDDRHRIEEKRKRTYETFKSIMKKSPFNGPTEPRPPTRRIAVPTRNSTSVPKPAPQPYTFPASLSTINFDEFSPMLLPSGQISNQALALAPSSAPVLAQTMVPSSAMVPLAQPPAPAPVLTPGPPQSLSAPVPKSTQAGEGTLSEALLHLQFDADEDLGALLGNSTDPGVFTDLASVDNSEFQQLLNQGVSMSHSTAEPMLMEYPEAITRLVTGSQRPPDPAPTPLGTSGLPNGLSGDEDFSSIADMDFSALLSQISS

Data set [8] addresses T1, MAP kinase p38 (Mus musculus). Briefly: Inhibition of p38 MAPK phosphorylation in mouse RAW264.7 cells at 0.5 to 2 uM by Western blot analysis. The data set is classed as cell-based. The gist of the method:
as §1

Data set [9] deals with RAW264.7. Briefly: Cytotoxicity against mouse RAW264.7 cells assessed as cell viability after 24 hrs by MTS assay. The data set is classed as cell-based. To be noted: RAW264.7, 24 h. The method in brief:
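Cells seeded 5 × 10^4/well and exposed 24 h. MTS added, 1 h at 37 °C, absorbance read at 490 nm. Percent of control = Ab treated/Ab control × 100 (n = 3). IC50 is the concentration cutting absorbance by 50%, taken from the linear portion of the curve.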

Data set [10] relates to RAW264.7. Briefly: Antiinflammatory activity in mouse RAW264.7 cells assessed as inhibition of LPS-induced COX-2 expression incubated for 2 hrs prior to LPS challenge measured after 24 hrs by Western blot analysis. In kind it is functional, cell-based. The gist of the method: as §3
A short description of data set [11]: Induction of nitric oxide scavenging activity assessed as nitrite level at 10 uM at room temperature after 60 mins by Griess assay in presence of light and SNP. Particulars: 1 h. In kind it is physicochemical. The method in brief:
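Sodium nitroprusside 2.5 mM in PBS incubated alone or with compound (10 µM) in light at room temperature for 60 min. Nitrite then measured by Griess reaction. 1400 W (10 µM) as comparator.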

Data set [12] has as its system RAW264.7. Briefly: Antiinflammatory activity in mouse RAW264.7 cells assessed as inhibition of LPS-induced PGE2 production. In kind it is functional, cell-based.
Data set [13] relates to RAW264.7. Briefly: Antiinflammatory activity in mouse RAW264.7 cells assessed as inhibition of LPS-induced COX-2 expression at 0.5 uM incubated for 2 hrs prior to LPS challenge measured after 24 hrs by Western blot analysis. The data set is classed as functional, cell-based. The gist of the method: as §3
Data set [14] deals with RAW264.7. Briefly: Antiinflammatory activity in mouse RAW264.7 cells assessed as inhibition of LPS-induced iNOS expression at 0.5 uM incubated for 2 hrs prior to LPS challenge measured after 24 hrs by Western blot analysis. In kind it is functional, cell-based. The gist of the method:
as §3

In data set [15] the test system is RAW264.7. Briefly: Antiinflammatory activity in mouse RAW264.7 cells assessed as inhibition of LPS-induced COX-2 expression at 0.5 to 2 uM incubated for 2 hrs prior to LPS challenge measured after 24 hrs by Western blot analysis. In kind it is functional, cell-based. The method in brief:
as §3

Data set [16] has as its system RAW264.7. Briefly: Antiinflammatory activity in mouse RAW264.7 cells assessed as downregulation of LPS-induced iNOS mRNA expression at 2 uM incubated for 2 hrs prior to LPS challenge measured after 9 hrs by RT-PCR analysis. In kind it is functional, cell-based. The method in brief: as §2
Data set [17] relates to RAW264.7. Briefly: Antiinflammatory activity in mouse RAW264.7 cells assessed as inhibition of LPS-induced iNOS expression at 0.5 to 2 uM incubated for 2 hrs prior to LPS challenge measured after 24 hrs by Western blot analysis. In kind it is functional, cell-based. The method in brief: as §3
In data set [18] the target is Transcription factor p65 (Mus musculus) (UniProt Q04207). Briefly: Inhibition of NFkappaB p65 nuclear translocation in mouse RAW264.7 cells after 24 hrs by DAPI staining-based laser confocal immunofluorescent microscopic analysis. The data set is classed as cell-based. The gist of the method:
as §4

Turning to `COc1ccc(OC2=CC(=O)C(=O)c3ccccc32)cc1`, the inhibition entry (in data set [1]; in the data set with RAW264.7 [2]; in the data set with RAW264.7 [6]; in the data set on RAW264.7 [10]) was “Dose-dependent effect” in each case. Also, the IC50 – broadly, the concentration at which inhibition is half-maximal – came to 740 nM with RAW264.7 [3] and 31700 nM in the data set on RAW264.7 [9]. The figures for the Activity entry (in the data set with RAW264.7 [4]; in the data set with RAW264.7 [5]; in data set [11]) were “Dose-dependent effect”, “Dose-dependent effect” and “Not Active”, respectively. The inhibition entry in [7] was “Active”. In addition, the inhibition result in data set [8] is “inactive”.
As to `COc1ccc(NC2=CC(=O)C(=O)c3ccccc32)cc1`, the IC50 in the data set on RAW264.7 [3] worked out at 810 nM; in the data set with RAW264.7 [9], 1840 nM.
For `COc1ccc(-c2nc3c4ccoc4c4ccccc4c3[nH]2)cc1`, in the data set on RAW264.7 [12], the IC50 was found to be 47 nM.
Turning to `COc1ccc(OC2=CC(=O)/C(=N\O)c3ccccc32)cc1`, the IC50 in the data set with RAW264.7 [3] was 1290 nM; with RAW264.7 [9], 20600 nM. Also, the inhibition result with RAW264.7 [13] and in the data set on RAW264.7 [14] was “Active” throughout. Moreover, the Activity entry in data set [11] is “Not Active”.
For `O=C1C=C(Nc2ccccc2)c2ccccc2/C1=N/O`, the IC50 is 630 nM in the data set on RAW264.7 [3] and 1670 nM with RAW264.7 [9].
Turning to `O=C1C=C(Oc2ccccc2)c2ccccc2C1=O`, the IC50 with RAW264.7 [3] is 850 nM; with RAW264.7 [9], 28500 nM. The inhibition entry in the data set with RAW264.7 [13] and in the data set with RAW264.7 [14] was “Active” each time. Besides, the Activity entry in data set [11] is “Not Active”.
For `CC1(C)CCC2=C(O1)c1ccccc1C(=O)C2=O` [LAPACHONE], the inhibition entry (in data set [1]; in the data set on RAW264.7 [2]; with RAW264.7 [6]; in the data set on RAW264.7 [10]) was “Dose-dependent effect” each time. Also, the results for the IC50 with RAW264.7 [3] and in the data set on RAW264.7 [9] were 470 nM and 4060 nM, respectively. For the same compound, the Activity result was “Dose-dependent effect” with RAW264.7 [4], “Dose-dependent effect” in the data set with RAW264.7 [5] and “Not Active” in data set [11].
For `CC(=N)NCc1cccc(CN)c1` [1400W], the 50% inhibitory concentration (IC50) was 200 nM in the data set with RAW264.7 [3] and 47500 nM in the data set with RAW264.7 [9]. Besides, the inhibition result in the data set with RAW264.7 [15] and with RAW264.7 [17] was “Active” throughout. For the same compound, the Activity result in data set [11] is “Not Active”. For the same compound, in the data set on RAW264.7 [16], the result was Active.
As for `COc1ccc(NC2=CC(=O)/C(=N\O)c3ccccc32)cc1`, the 50% inhibitory concentration (IC50) in the data set with RAW264.7 [3] worked out at 870 nM; in the data set with RAW264.7 [9] it was 4690 nM.
`Nc1ncnc2c1ncn2[C@@H]1O[C@H](CO)C[C@H]1O`: in [18], the inhibition result is “Active”.
